In ChEMBL document CHEMBL1221219, “Selective blockade of 2-arachidonoylglycerol hydrolysis produces cannabinoid behavioral effects” (Nat Chem Biol, 2009):
Active and inactive are the calls of the source. The rule behind the calls is not given here.

Experiments:
[1] = target: T1, Cytosolic phospholipase A2 (Homo sapiens) (UniProt P47712); experiment: Inhibition of recombinant cPLA2 4a expressed in HEK293 cells at 20 uM by FP-rhodamine labeling method; type: cell-based
T1 sequence (whole entry): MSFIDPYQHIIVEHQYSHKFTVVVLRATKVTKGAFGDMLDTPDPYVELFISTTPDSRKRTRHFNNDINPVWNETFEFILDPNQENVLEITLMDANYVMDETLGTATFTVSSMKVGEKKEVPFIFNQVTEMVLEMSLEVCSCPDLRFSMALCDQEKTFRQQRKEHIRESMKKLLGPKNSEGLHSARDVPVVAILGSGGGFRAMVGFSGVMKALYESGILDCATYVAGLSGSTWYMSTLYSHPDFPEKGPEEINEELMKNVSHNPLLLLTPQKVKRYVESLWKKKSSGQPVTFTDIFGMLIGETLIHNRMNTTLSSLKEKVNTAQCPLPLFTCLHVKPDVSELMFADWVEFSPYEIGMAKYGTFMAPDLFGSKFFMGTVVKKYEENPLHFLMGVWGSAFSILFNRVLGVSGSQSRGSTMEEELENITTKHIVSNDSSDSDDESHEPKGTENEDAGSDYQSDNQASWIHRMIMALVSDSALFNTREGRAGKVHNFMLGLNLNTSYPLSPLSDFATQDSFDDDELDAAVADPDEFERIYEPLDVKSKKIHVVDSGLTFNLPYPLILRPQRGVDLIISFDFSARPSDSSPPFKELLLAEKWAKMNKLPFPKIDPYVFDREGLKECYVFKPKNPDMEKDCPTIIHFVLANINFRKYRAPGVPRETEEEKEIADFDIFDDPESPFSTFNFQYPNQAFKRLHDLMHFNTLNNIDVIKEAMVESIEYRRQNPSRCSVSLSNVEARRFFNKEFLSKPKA

Mus musculus [2] = experiment: Inhibition of AADACL1 in C57B1/6J mouse brain membrane at 16 mg/kg, ip after 4 hrs by competitive activity-based protein profiling-MudPIT method; type: functional, organism-based; set-up: dose 16 mg/kg
Procedure, shortened: (§1)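 Mice were dosed 16 mg kg^-1 i.p. or vehicle and killed at 4 h. Brain membrane proteomes were labelled with FP-biotin, avidin-enriched, trypsin-digested on bead, analysed by multidimensional LC-MS and identified by SEQUEST.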

Mus musculus [3] = experiment: Inhibition of TPP2 in C57B1/6J mouse brain membrane at 16 mg/kg, ip after 4 hrs by competitive activity-based protein profiling-MudPIT method; type: functional, organism-based; set-up: dose 16 mg/kg
Procedure, shortened: (§2)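 After i.p. dosing in 4:1 PEG300:Tween80, male C57Bl/6J mice were killed at 4 h. Brain membrane proteomes from treated and vehicle mice were labelled with FP-biotin. Labelled proteins were enriched on avidin, digested on-bead with trypsin and analysed by multidimensional LC-MS. Proteins were identified by SEQUEST, and dosed samples were compared with vehicle.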

Mus musculus [4] = experiment: Inhibition of PNPLA8 in C57B1/6J mouse brain membrane at 16 mg/kg, ip after 4 hrs by competitive activity-based protein profiling-MudPIT method; type: functional, organism-based; set-up: dose 16 mg/kg; procedure, shortened: as §2
Mus musculus [5] = experiment: Inhibition of CES31 in C57B1/6J mouse brain membrane at 16 mg/kg, ip after 4 hrs by competitive activity-based protein profiling-MudPIT method; type: functional, organism-based; set-up: dose 16 mg/kg; procedure, shortened: as §1
Mus musculus [6] = experiment: Inhibition of ACOT1 in C57B1/6J mouse brain membrane at 16 mg/kg, ip after 4 hrs by competitive activity-based protein profiling-MudPIT method; type: functional, organism-based; set-up: dose 16 mg/kg; procedure, shortened: as §1
Mus musculus [7] = experiment: Inhibition of PRCP in C57B1/6J mouse brain membrane at 16 mg/kg, ip after 4 hrs by competitive activity-based protein profiling-MudPIT method; type: functional, organism-based; set-up: dose 16 mg/kg; procedure, shortened: as §2
Mus musculus [8] = experiment: Inhibition of APT2 in C57B1/6J mouse brain membrane at 16 mg/kg, ip after 4 hrs by competitive activity-based protein profiling-MudPIT method; type: functional, organism-based; set-up: dose 16 mg/kg; procedure, shortened: as §1
Mus musculus [9] = experiment: Change in mono-oleoylglycerol levels in intraperitoneally dosed C57B1/6J mouse brain by LC-MS; type: functional, organism-based
Procedure, shortened: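 Male C57Bl/6J mice given 4, 8, 16 or 40 mg kg^-1 i.p. in 4:1 PEG300:Tween80 at 4 μl g^-1, or vehicle, and killed after 4 h. Whole-brain lipids were quantified by LC-MS.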

Mus musculus [10] = experiment: Induction of hypomotility in C57B1/6J mouse at 16 mg/kg, ip; type: functional, organism-based; set-up: dose 16 mg/kg
Procedure, shortened: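 Male C57Bl/6J mice, 6-8 weeks, 20-26 g, given 16 mg kg^-1 i.p. in 4:1 v/v PEG300:Tween80 at 4 μl g^-1; vehicle controls received PEG300:Tween80 alone. Cannabinoid effects were scored in the tetrad test.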

[11] = target: T2, Monoacylglycerol lipase ABHD6 (Mus musculus) (UniProt Q8R2Y0); experiment: Inhibition of ABHD6 in C57B1/6J mouse brain membrane at 10 uM after 30 mins by competitive activity-based protein profiling method; type: cell membranes
T2 sequence (whole entry): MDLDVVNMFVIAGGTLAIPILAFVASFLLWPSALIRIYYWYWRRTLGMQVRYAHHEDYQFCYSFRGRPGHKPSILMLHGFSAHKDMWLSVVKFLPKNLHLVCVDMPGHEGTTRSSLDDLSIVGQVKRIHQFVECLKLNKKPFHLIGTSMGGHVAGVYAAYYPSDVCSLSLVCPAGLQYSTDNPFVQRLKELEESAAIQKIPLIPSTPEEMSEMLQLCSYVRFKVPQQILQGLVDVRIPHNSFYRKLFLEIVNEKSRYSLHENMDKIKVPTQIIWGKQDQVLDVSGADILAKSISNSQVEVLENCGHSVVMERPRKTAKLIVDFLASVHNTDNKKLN
Procedure, shortened: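 Mouse brain membrane proteome at 1 mg ml^-1 in PBS was preincubated with inhibitor (1 nM-10 μM) for 30 min at 37°C. FP-rhodamine was then added at 2 μM final for 30 min at room temperature, followed by SDS-PAGE and in-gel fluorescence scanning.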

[12] = target: T3, Fatty-acid amide hydrolase 1 (Mus musculus) (UniProt O08914); details: C57B1/6J, Brain, Membrane, 10 uM
T3 sequence (whole entry): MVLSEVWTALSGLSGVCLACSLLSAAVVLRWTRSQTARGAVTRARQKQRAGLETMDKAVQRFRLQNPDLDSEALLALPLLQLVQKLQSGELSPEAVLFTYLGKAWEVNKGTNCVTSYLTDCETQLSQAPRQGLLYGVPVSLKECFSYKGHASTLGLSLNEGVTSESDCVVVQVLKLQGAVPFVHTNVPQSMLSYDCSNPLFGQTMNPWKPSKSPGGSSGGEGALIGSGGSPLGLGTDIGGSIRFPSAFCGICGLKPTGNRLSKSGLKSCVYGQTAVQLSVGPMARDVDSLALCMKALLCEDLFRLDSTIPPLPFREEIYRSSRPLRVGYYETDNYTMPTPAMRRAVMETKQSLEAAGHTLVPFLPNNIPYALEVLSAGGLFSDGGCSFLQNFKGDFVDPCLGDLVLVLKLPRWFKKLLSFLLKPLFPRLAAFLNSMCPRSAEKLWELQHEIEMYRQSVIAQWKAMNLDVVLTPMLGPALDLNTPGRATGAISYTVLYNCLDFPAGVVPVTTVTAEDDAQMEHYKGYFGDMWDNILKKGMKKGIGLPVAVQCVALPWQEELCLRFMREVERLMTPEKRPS

Compound: O=C(Oc1ccc([N+](=O)[O-])cc1)N1CCC(C(O)(c2ccc3c(c2)OCO3)c2ccc3c(c2)OCO3)CC1
- inhibition [1]: inactive
- inhibition (Mus musculus [2]): inactive
- inhibition (Mus musculus [3]): inactive
- inhibition (Mus musculus [4]): inactive
- inhibition (Mus musculus [5]): inactive
- inhibition (Mus musculus [6]): inactive
- inhibition (Mus musculus [7]): inactive
- inhibition (Mus musculus [8]): inactive
- Activity (Mus musculus [9]): inactive
- Activity (Mus musculus [10]): Active
- inhibition [11]: Active
- inhibition [12]: Active
